This is an account of results in PubChem BioAssay AID652186 (Vanderbilt Specialized Chemistry Center, 2013).

The target of the test is Metabotropic glutamate receptor 8 (Rattus norvegicus) (UniProt P70579). The test can be described thus: glutamate potency shift at rat mGlu8 – cell-based, HEK293A, Galpha15, Fluo4 calcium, selectivity assay for mGlu5 silent allosteric modulator project (AID 652186). The note with it: HEK293A rmGlu8+Galpha15, glutamate CRC. Put shortly: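 Schedule: dye loading 60 min at 37°C, compound 20 s, glutamate 80 s / System: HEK293 cells expressing rat mGlu8 plus Galpha15 / Medium: HBSS, HEPES and probenecid buffer, pH 7.4 / Detection: Fluo4 calcium fluorescence / Dosing: compound at 10 µM, 1% DMSO / Probe or stimulus: glutamate, 9 concentrations, 10 nM–1 mM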

The structures appear in SMILES notation. The source made the active and inactive calls. The rule behind the calls is not given here.

Chain of Metabotropic glutamate receptor 8 (Rattus norvegicus) (P70579 whole entry, looked up): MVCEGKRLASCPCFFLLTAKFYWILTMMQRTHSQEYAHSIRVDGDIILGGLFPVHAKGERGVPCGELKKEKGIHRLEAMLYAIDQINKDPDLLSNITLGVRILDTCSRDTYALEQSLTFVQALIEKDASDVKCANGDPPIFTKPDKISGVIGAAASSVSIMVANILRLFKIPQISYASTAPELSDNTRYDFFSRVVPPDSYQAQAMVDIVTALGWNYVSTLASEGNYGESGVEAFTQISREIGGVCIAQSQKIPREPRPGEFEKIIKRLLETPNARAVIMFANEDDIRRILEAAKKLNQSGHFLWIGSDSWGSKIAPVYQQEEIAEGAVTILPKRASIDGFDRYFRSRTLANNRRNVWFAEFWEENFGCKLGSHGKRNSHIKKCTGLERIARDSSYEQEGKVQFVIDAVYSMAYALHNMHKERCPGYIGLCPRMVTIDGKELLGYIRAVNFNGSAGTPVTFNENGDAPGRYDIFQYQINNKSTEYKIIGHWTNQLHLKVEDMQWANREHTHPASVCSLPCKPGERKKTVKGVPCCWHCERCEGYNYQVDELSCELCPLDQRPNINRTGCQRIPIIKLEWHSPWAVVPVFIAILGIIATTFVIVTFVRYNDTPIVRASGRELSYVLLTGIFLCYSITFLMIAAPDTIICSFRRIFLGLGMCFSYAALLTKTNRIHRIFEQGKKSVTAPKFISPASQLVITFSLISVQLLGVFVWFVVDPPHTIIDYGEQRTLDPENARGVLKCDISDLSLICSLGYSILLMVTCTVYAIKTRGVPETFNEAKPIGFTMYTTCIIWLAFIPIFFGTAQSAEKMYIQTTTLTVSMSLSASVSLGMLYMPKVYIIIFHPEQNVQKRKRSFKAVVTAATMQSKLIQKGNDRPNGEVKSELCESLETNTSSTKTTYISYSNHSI

Take `O=C(c1ccc(C#Cc2cccc(F)c2)cn1)N1CC2CC2C1` (stereo unspecified): the “glutamate EC50 in presence of 10 uM compound (vehicle ~3 uM)” value is “inactive”.
